According to ChEMBL document CHEMBL4049456, “Identification of 4-(Aminomethyl)-6-(trifluoromethyl)-2-(phenoxy)pyridine Derivatives as Potent, Selective, and Orally Efficacious Inhibitors of the Copper-Dependent Amine Oxidase, Lysyl Oxidase-Like 2 (LOXL2)” (J Med Chem, 2017):

Columns and labels:
MAO-A = target: T1, MAO-A (Homo sapiens, UniProt P21397); assay: Inhibition of recombinant human MAO-A assessed as reduction of H2O2 production from oxidative deamination of tyramine at 10 uM preincubated for 2 hrs followed by substrate addition; settings: probe tyramine
T1 sequence (P21397 whole entry): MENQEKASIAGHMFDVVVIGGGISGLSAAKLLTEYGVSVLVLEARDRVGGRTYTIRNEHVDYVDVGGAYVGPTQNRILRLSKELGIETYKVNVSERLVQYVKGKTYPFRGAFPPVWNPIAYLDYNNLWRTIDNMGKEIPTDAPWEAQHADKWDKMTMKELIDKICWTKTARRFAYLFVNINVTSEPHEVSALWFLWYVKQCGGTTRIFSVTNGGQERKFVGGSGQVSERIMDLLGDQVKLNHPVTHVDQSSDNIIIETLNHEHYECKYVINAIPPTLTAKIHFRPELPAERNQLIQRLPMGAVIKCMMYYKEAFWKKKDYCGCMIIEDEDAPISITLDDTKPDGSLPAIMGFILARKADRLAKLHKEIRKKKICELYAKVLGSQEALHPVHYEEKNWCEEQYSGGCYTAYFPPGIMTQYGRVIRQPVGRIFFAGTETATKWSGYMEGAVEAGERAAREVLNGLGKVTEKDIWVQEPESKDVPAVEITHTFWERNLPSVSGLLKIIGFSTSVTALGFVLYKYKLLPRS
Summary of the method: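 Purified recombinant human MAO-A (tyramine substrate) or MAO-B (benzylamine substrate) was preincubated with compound for 2 h. Percent inhibition was calculated against vehicle and enzyme-free controls.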

[1] = target: T2, Lysyl oxidase homolog 2 (Homo sapiens) (UniProt Q9Y4K0); assay: (§1) Inhibition of recombinant human LOXL2 expressed in human whole blood assessed as reduction of H2O2 production from oxidative deamination of DAP preincubated for 2 hrs followed by substrate addition measured every 2 mins for 1 hr by amplex red reagent-based fluorescence assay
T2 sequence (whole entry): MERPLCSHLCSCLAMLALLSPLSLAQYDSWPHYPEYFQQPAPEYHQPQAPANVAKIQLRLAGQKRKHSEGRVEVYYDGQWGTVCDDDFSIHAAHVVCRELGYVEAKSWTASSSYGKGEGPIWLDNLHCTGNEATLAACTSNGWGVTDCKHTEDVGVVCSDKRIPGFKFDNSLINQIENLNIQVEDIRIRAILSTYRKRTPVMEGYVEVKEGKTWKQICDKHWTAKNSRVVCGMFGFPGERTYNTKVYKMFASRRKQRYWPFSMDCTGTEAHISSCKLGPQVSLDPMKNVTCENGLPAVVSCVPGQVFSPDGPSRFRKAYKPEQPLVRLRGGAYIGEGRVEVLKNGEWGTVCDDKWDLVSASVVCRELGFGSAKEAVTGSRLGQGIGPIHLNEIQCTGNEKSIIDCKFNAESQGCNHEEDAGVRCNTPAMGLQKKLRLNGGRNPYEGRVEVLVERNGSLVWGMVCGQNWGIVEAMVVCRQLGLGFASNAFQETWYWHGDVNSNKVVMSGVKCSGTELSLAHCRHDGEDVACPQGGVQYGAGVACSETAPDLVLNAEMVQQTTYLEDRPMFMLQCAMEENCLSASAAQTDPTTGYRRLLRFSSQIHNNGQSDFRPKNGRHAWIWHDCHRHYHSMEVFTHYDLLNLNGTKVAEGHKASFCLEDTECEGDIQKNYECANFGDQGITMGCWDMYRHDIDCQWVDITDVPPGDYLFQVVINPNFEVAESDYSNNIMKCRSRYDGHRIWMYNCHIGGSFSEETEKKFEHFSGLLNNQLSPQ

Lysyl oxidase homolog 2 = target: T3, Lysyl oxidase homolog 2 (Homo sapiens, UniProt Q9Y4K0); assay: as §1
T3 sequence (Q9Y4K0 whole entry): T2 sequence (whole entry)

[2] = target: T4, Diamine oxidase [copper-containing] (Homo sapiens) (UniProt P19801); assay: Inhibition of recombinant human DAO assessed as reduction of H2O2 production from oxidative deamination of DAP at 10 uM preincubated for 2 hrs followed by substrate addition measured every 2 mins for 1 hr by amplex red reagent-based fluorescence assay
T4 sequence (whole entry): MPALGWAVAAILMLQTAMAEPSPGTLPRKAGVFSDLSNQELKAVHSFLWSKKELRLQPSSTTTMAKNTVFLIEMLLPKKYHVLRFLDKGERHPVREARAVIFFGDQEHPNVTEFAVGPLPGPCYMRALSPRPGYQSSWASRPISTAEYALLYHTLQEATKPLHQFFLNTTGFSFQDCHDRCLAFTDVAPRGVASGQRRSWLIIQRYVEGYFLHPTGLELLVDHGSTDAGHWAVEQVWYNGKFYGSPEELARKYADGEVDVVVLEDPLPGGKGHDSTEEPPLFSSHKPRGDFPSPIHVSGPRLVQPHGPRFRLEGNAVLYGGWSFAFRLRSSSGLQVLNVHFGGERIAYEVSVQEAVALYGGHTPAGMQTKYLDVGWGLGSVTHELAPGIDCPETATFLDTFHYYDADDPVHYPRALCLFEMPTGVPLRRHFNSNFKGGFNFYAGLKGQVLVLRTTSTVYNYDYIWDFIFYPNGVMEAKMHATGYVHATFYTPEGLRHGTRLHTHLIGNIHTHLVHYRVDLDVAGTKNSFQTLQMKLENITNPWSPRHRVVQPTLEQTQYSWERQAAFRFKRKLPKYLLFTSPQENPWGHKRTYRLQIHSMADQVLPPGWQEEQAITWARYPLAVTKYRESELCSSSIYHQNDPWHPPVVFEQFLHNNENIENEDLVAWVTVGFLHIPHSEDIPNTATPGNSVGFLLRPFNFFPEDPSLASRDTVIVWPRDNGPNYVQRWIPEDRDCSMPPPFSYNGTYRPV
Summary of the method: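 Purified recombinant human DAO was preincubated with compound for 2 h and DAP used as substrate. Percent inhibition was calculated against vehicle and enzyme-free controls.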

`Cl.NCc1cc(Oc2cccc(C(=O)N3C[C@@H](O)[C@H](F)C3)c2)nc(C(F)(F)F)c1` (racemic) showed an inhibition at 2 h, 10 µM (MAO-A) of under 10%, an IC90 [1] of 5.4 µM and an IC50 (Lysyl oxidase homolog 2) of 0.87 µM. It also gave an inhibition [2] of under 10%.
